The structures appear in SMILES notation.

A short description of this data set: Toxicity liver stage against HepG2, at 10uM. It is filed as cell-based. The conditions noted are these: human, HepG2-A16-CD81EGFP cells; read-out: INHIBITION
The arrangement: test concentration 10 uM, cell line HepG2-A16-CD81EGFP. The method, boiled down: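 Uninfected HepG2-A16-CD81EGFP cells, 3 × 10^3 per well, 1536-well, plated on prespotted compound at 10 μM final, parasite-free screening media added to match infected plates; puromycin 10 μM positive, DMSO 0.5% negative; run in parallel with 48 h PbLuc assay at 37 °C, 5% CO2; viability by CellTiter-Glo luminescence, normalized to controls.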
As to `O=C(NC[C@H]1Cn2c(-c3ccccc3)cnc2CO1)C1CC1`, the cytotoxicity at 10 µM is -3.01%.

In the case of `CC(C)NC(=O)[C@@H]1Cc2[nH]cnc2CN1CCCc1ccccc1`, the cytotoxicity at 10 µM stood at 10.1%. The result for `O[C@@H]1C[C@@H](c2nc(-c3cccnc3)no2)N(C2CCOCC2)C1` reads -4.03%.

In the case of `CC(=O)N1N=C(Cc2ccccc2)OC1C(=O)NCC(=O)OC(C)(C)C` (centres undefined), the cytotoxicity at 10 µM amounted to 0.15%. The result for `COc1cccc(-c2nc(C)c(C(=O)N[C@@H](CCSC)C(=O)O)s2)c1` reads -1.64%. The result for `COc1cc(OC)c(C2CC(=O)Oc3cc(C)[nH]c(=O)c32)c(OC)c1` (centres undefined) reads -6.24%; that for `Cc1nnsc1-c1nnc2sc(C(C)C)nn12`, -9.74%. With `CSCC(C)(O)CNS(=O)(=O)c1ccc(F)cc1` (centres undefined), the cytotoxicity at 10 µM is -8.06%. With `Cc1cccc(OC2CCN(C(=O)c3ccc4c(c3)OCO4)CC2)n1`, the cytotoxicity at 10 µM was -5.51%. With `COc1cc(N2CC3(CCN(c4ncccn4)C3)C2)ncn1`, the cytotoxicity at 10 µM was 9.79%. For `CCS(=O)(=O)N1C[C@@H]2COC[C@@H](Cc3nc(C)no3)[C@@H]2C1`, the cytotoxicity at 10 µM came out at 9.04%. Take `CN(C)Cc1nn(C)c2c1CN(C(=O)Nc1ccc(F)cc1)C2`: the cytotoxicity at 10 µM was found to be 6.04%. For the compound `Cc1cccc(NC(=O)N2CCC3(CC(=O)N(c4ccsc4)C3)C2)c1` (centres undefined), the cytotoxicity at 10 µM was 6.47%. `CSCCC(CO)NC(=O)c1ccc2[nH]/c(=N\S(C)(=O)=O)sc2c1` (centres undefined): the cytotoxicity at 10 µM is -6.96%.

For the compound `O=C(Cn1nc(N2CCOCC2)ccc1=O)Nc1nccs1`, the cytotoxicity at 10 µM was -1.47%. For the compound `Cc1cccnc1NC(=O)CC1(Cn2cnnn2)CCCCC1`, the cytotoxicity at 10 µM is -5.62%. Take `Fc1cnc(N2CCO[C@H]3CN(CC4CCC4)C[C@H]32)nc1`: the cytotoxicity at 10 µM was -8.71%. For `COC(=O)C1=C(C)N=C2SCC(=O)N2C1c1cn(C)nc1C` (centres undefined), the cytotoxicity at 10 µM is 8.9%.

As to `CNc1nc(C2CCCN(C(=O)C(C)C)C2)nc2c1CN(C)CC2` (centres undefined), the cytotoxicity at 10 µM is -16.3%. Turning to `CC1(C(=O)NC2CCCC2)CN(c2cnccn2)CCO1` (centres undefined), the cytotoxicity at 10 µM is -33.9%. Take `CC(=O)N1CCN(CCOc2ccc(F)cc2)CC(C(N)=O)C1` (centres undefined): the cytotoxicity at 10 µM was -38.9%. In the case of `CNC(=O)c1ccc(C2CCCN(C(=O)c3sc(C)nc3C)C2)nc1` (centres undefined), the cytotoxicity at 10 µM was -36.5%. For `CCN1CCC(c2cncc(N(C)C)n2)CC1`, the cytotoxicity at 10 µM was 5.12%. `Cc1ncccc1C(=O)Nc1cccc(C[S+](C)[O-])c1C` (centres undefined): the cytotoxicity at 10 µM was found to be 4.08%. Then `CN(C)c1ccc(C(=O)N2CCCCC2CC(N)=O)c(F)c1` (centres undefined), with 7.12%; and `CCOCCS(=O)(=O)c1nnc(NCCOC)s1`, with -7.18%; and `CC(C)c1nn(C)cc1CNCc1cccc(N(C)C)c1`, with -0.509%. Regarding `CC(NC(=O)NCC(C)(C)O)c1ccc(-c2ccncc2)cc1` (centres undefined), the cytotoxicity at 10 µM is 7.15%. Consider `CC(C)c1nnc(CN2CCCC2C(=O)OCc2ccccc2)o1` (centres undefined), for which the cytotoxicity at 10 µM stood at 2.78%. For the compound `CCc1cc(NCCCNS(C)(=O)=O)nc(-c2ccccn2)n1`, the cytotoxicity at 10 µM is 1.8%.

`COc1ccccc1CC1CCCN(CCN2CCOC2=O)C1` (centres undefined): the cytotoxicity at 10 µM turned out to be 6.93%. As to `Cc1ccc(NC(=O)N2CCN(C(=O)CC3CCCC3)CC2)s1`, the cytotoxicity at 10 µM stood at 4.36%. Consider `Clc1cccc(N2CCC(NCc3cc[nH]n3)C2)c1` (centres undefined), for which the cytotoxicity at 10 µM was determined as 4.01%.

Consider `Cc1oc(NC(=O)C(C)N2CCN(C(=O)C3CC3)CC2)c(C#N)c1C` (centres undefined), for which the cytotoxicity at 10 µM is -18.6%. `O=C(Nc1nncs1)N1CCC(CCc2ccc(O)cc2)CC1`: the cytotoxicity at 10 µM came out at 6.81%. With `Cc1cc(C)n(CC2CCCCN2CC(=O)Nc2ccncc2)n1` (centres undefined), the cytotoxicity at 10 µM turned out to be 8.69%. As for `CC(C)NC(=O)NCCCc1cccc(F)c1`, the cytotoxicity at 10 µM is -0.0328%.

For `CNC(=O)CN(C)C(=O)Cc1csc(C(C)C)n1`, the cytotoxicity at 10 µM was -5.07%. On to `CSCCN(C)C(=O)C1(c2ccc(F)cc2F)CCOCC1`, for which the cytotoxicity at 10 µM is 0.53%. For the compound `OC[C@@H](O)CN(CCC(F)(F)F)c1ncc(Br)cn1`, the cytotoxicity at 10 µM was -8.72%. For `Cc1cc(NC(=O)Cn2nc(C)c(C#N)c2N)ccc1Br`, the cytotoxicity at 10 µM is -6.58%. As to `CCc1sc(-c2nnc(CNCCn3cccn3)o2)cc1C`, the cytotoxicity at 10 µM was found to be 5.05%. As to `CCc1ccc(C(=O)O)cc1S(=O)(=O)Nc1c(C)ccn(C)c1=O`, the cytotoxicity at 10 µM stood at 4.28%. In the case of `Cc1nc(O)ccc1C(=O)NCc1ncccc1F`, the cytotoxicity at 10 µM worked out at 7.97%. `CCCNC(=O)c1cccc(CNCc2csc(CC)n2)c1`: the cytotoxicity at 10 µM is -10.7%. Then `CC(=O)c1ccc(S(=O)(=O)N2CCC(c3n[nH]c(C)n3)CC2)cc1`, with -5.24%. As to `CC1CCN(CC(O)CN2CCn3c(nnc3C3CC3)C2)CC1` (centres undefined), the cytotoxicity at 10 µM is -2.22%. Then `N#Cc1ccnc(N2CCN(CC(O)c3cccc(F)c3)CC2)c1` (centres undefined), with 3.15%. In the case of `Cc1cccc(CN2CC[C@H]3OCC[C@@]3(C(=O)N3CCOCC3)C2)n1`, the cytotoxicity at 10 µM was -1.49%. Consider `Cn1cc(N2C(=O)C[C@@H]3[C@@H]2CCN3C(=O)c2ccco2)cn1`, for which the cytotoxicity at 10 µM was -107%. As to `CCn1c2c(ccc1=O)CC(NCc1cnn(C)c1)CC2` (centres undefined), the cytotoxicity at 10 µM was -102%. `CC(=O)N1CCC2(CC1)CCN(C(=O)c1ccc(F)c(C(F)(F)F)c1)C2`: the cytotoxicity at 10 µM is -80%.

Take `CC(C)c1nccc([C@@H]2C[C@@H]3CCN(Cc4ccco4)C[C@H]3O2)n1`: the cytotoxicity at 10 µM was 1.1%.

In the case of `Cc1ccc(-c2cnnc(N3CCCC3c3nccs3)n2)o1` (centres undefined), the cytotoxicity at 10 µM worked out at 3.04%.

In the case of `Cc1noc(C)c1CN1CCCCC1CCc1ccc(O)cc1` (centres undefined), the cytotoxicity at 10 µM was -2.06%. For the compound `COc1cc(F)c(C(=O)NCc2ccon2)c(F)c1`, the cytotoxicity at 10 µM came to 2.13%. For `Cc1cc(C(=O)N2CCN[C@H](C)C2)c2ccc(F)cc2n1`, the cytotoxicity at 10 µM is 13.7%. For `Cc1cc(C)nc(NC(C)Cc2cnccn2)n1` (centres undefined), the cytotoxicity at 10 µM was found to be 1.54%. On to `COc1ccccc1C(C(=O)O)N1CCCN(C2CCCC2)CC1` (centres undefined), for which the cytotoxicity at 10 µM is -9.12%. In the case of `Cc1cc2nc(C(C)C)cc(N3CCN(c4ccc(O)cc4)CC3)n2n1`, the cytotoxicity at 10 µM worked out at 10.8%.

In the case of `O=C(NCCc1nc(-c2cccnc2)no1)c1ccc(C2CCCO2)s1` (centres undefined), the cytotoxicity at 10 µM was found to be 11.2%.

As to `CC(=O)N1CCN(C(=O)Nc2ccc(Cl)cc2)[C@H]2CS(=O)(=O)C[C@H]21`, the cytotoxicity at 10 µM came to 6.55%. As for `COc1cccn(C(C)C(=O)NC2CCCC2)c1=O` (centres undefined), the cytotoxicity at 10 µM turned out to be 5.32%.

For `Cc1ccsc1[C@@H]1CCN(C(=O)Cn2cc3ccccc3n2)C[C@H]1O`, the cytotoxicity at 10 µM is -1.96%. The result for `CCn1c(C2CCCN(Cc3cc(OC)cc(OC)c3)C2)nn(C)c1=O` (centres undefined) reads 0.0264%. On to `CN(C)S(=O)(=O)N1CC[C@]2(O)CCN(c3nccs3)C[C@@H]2C1`, for which the cytotoxicity at 10 µM was -13%.

Consider `CN1CCC(N(CCc2ccccc2)C(=O)c2ccc(C#N)nc2)CC1`, for which the cytotoxicity at 10 µM was -3.33%. The result for `COc1cccc(OCC(=O)NCc2ccc3[nH]c(=O)[nH]c3c2)c1` reads 2.59%; that for `CC(C)C(NC(=O)c1ccc(=O)[nH]c1)c1nnc2n1CCNCC2` (centres undefined), -1.86%; that for `O=C(Cc1ccc(O)c(Cl)c1)N1CCN(CC2CC2)[C@@H]2CS(=O)(=O)C[C@@H]21`, 5.84%.

In the case of `O=C(Nc1nncs1)NC1CCN(Cc2ccccc2)C1` (centres undefined), the cytotoxicity at 10 µM was -0.397%. With `COc1c(CNC2CCN(c3ncccn3)CC2)c(C(C)C)nn1C`, the cytotoxicity at 10 µM was -4.81%. In the case of `CCCC(C)C(=O)N1CCC(n2cccc2C(=O)OC)CC1` (centres undefined), the cytotoxicity at 10 µM is -10%. On to `Nc1nc(Nc2ccccc2)cc(N2CCNCC2)n1`, for which the cytotoxicity at 10 µM turned out to be 1.23%. Then `CCOCc1nn(CC2CC2)c2c1CN(Cc1ccco1)CC2`, with 2.7%; and `CC(=O)N1CCOCC2(CN(Cc3ccccn3)CCO2)C1` (centres undefined), with -3.28%; and `CO[C@H]1CCN(Cc2c(C)noc2C)[C@@H]2CN(Cc3ccncc3)C[C@H]12`, with 5.59%. The result for `O=C(c1ccncc1)N1CC[C@@H]2[C@@H](CC1)OCCN2c1cccnc1` reads 8.25%; that for `c1cc(CN2CCC(c3ccc4c(c3)OCO4)CC2)ccn1`, -5.21%. On to `O=C(Nc1cnccn1)[C@@H]1CCO[C@@H]2CCN(Cc3ccsc3)C[C@@H]21`, for which the cytotoxicity at 10 µM was -77.1%. Regarding `c1ccc(CN2CCc3ncnc(-c4ccoc4)c3CC2)nc1`, the cytotoxicity at 10 µM is -79%.

As for `NC(=O)c1nc2c(s1)CCN(Cc1ccccc1)CC2`, the cytotoxicity at 10 µM was 9.61%.

With `O=C(c1cscn1)N1CC[C@@H]2[C@@H]1CCN2C1CCOC1` (some centres undefined), the cytotoxicity at 10 µM was 4.19%. Then `CCOC(=O)c1n[nH]cc1-c1cncn1CCn1nc(C)c(C)c1C`, with -35.3%; and `O=C(NCc1cnc2n1CCN(Cc1cccs1)C2)c1ccno1`, with -110%.

As to `N#Cc1cccc(C(=O)N2CC[C@H]3[C@H]2CCN3CC2CC2)c1`, the cytotoxicity at 10 µM stood at 3.03%. As for `c1cncc(CN2C[C@H]3CCC[C@@H](CNc4cnccn4)[C@H]3C2)c1`, the cytotoxicity at 10 µM was -2.1%. Consider `O=C(CCn1c(C(F)(F)F)cc2cccnc21)N1CCCC1`, for which the cytotoxicity at 10 µM was -21.5%. Then `CN(C)[C@H]1COC[C@@H]2CN(Cc3ccc4c(c3)OCO4)C[C@@H]21`, with 4.2%. Then `CC(C)N(C)Cc1cncc2c1CCN(CC(=O)N(C)C)C2`, with -100%; and `CS(=O)(=O)NC1CC2(CCN(CCF)CC2)Oc2ccccc21` (centres undefined), with -2.68%.

On to `c1cnc(NCc2cncc3c2CCN(Cc2cccnc2)C3)nc1`, for which the cytotoxicity at 10 µM was -68.5%. In the case of `O=S(=O)(C1CC1)N1CCc2ncnc(-c3ccncc3)c2CC1`, the cytotoxicity at 10 µM is -3.27%. Turning to `C=c1ncsc1=C1NC(c2cccc(CN3CCOCC3)c2)=NO1`, the cytotoxicity at 10 µM was -11.3%.
